One block for each compound: values may come before it.
Tests used:
Plasma kallikrein = Plasma kallikrein (Homo sapiens, UniProt P03952); experiment: Inhibition of human plasma kallikrein using H-(D)-Pro-Phe-Arg-pNA as substrate after 10 to 120 mins at 37 degC by spectrophotometric method
Procedure, shortened: (§1)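 Purified human proteases, 37 °C; reaction started by adding enzyme to substrate (up to 4× Km) ± inhibitor; compound from DMSO, 1% DMSO final except where noted. […] Buffers: FXIa, chymotrypsin, tPA, plasmin, urokinase in 50 mM HEPES pH 7.4, 145 mM NaCl, 5 mM KCl, 0.1% PEG 8000; FXa, thrombin, trypsin, plasma kallikrein, aPC in 100 mM Na phosphate pH 7.4, 200 mM NaCl, 0.5% PEG 8000; FIXa in 50 mM Tris pH 7.4, 100 mM NaCl, 5 mM CaCl2, 0.5% PEG 8000, 2% DMSO.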

[1] = Inhibition of human chymotrypsin using MeO-SucArg-Pro-Tyr-pNA as substrate after 10 to 120 mins at 37 degC by spectrophotometric method; procedure, shortened: as §1
Coagulation factor X = Coagulation factor X (Homo sapiens, UniProt P00742); experiment: Inhibition of human coagulation factor 10a using N-benzoyl-Ile-Glu-(OH,OMe)-Gly-Arg-pNA as substrate after 10 to 120 mins at 37 degC by spectrophotometric method; procedure, shortened: as §1
Chain of Coagulation factor X (P00742 41-179 limits assumed): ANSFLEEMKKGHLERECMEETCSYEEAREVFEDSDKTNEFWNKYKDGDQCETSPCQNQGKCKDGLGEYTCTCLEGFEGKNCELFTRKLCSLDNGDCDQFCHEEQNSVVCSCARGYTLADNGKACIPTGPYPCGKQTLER
Chain of Coagulation factor X (P00742 235-488 limits assumed): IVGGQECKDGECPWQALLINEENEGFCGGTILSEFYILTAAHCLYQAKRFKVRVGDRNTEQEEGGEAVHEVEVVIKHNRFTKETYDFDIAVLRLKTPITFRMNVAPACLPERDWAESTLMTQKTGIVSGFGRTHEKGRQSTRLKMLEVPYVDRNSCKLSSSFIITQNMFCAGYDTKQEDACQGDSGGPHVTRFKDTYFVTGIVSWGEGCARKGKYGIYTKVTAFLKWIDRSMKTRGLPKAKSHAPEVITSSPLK

[2] = molecular target: Urokinase-type plasminogen activator (Homo sapiens, UniProt P00749); experiment: Inhibition of human urokinase using pyro-Glu-Gly-Arg-pNA as substrate after 10 to 120 mins at 37 degC by spectrophotometric method; procedure, shortened: as §1
[3] = Half life in Beagle dog at 0.19 mg/kg, iv administered as 10 mins infusion or 0.32 mg/kg, po via gavage administered as cassette dose by LC-MS/MS method; type: ADME, organism-based, Canis lupus familiaris; settings: in vivo
Procedure, shortened: (§2)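 Dog PK vehicles as footnoted: iv in 70% PEG 400/20% water/10% ethanol; po either 70% PEG 400/20% TPGS/10% ethanol or the same PEG 400/water/ethanol vehicle used for iv.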

[4] = Permeability from apical to basolateral side in human Caco2 cells; type: ADME, cell-based; settings: Caco-2, read-out: permeability
[5] = molecular target: Vitamin K-dependent protein C (Homo sapiens, UniProt P04070); experiment: Inhibition of human activated protein C using pyroGlu-Pro-Arg-pNA as substrate after 10 to 120 mins at 37 degC by spectrophotometric method; procedure, shortened: as §1
Chain of Vitamin K-dependent protein C (P04070 43-197 limits assumed): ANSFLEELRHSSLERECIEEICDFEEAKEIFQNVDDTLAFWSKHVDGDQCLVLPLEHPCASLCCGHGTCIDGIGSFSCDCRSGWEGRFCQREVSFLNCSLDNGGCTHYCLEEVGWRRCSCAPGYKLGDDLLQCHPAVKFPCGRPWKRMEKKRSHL
Chain of Vitamin K-dependent protein C (P04070 212-461 limits assumed): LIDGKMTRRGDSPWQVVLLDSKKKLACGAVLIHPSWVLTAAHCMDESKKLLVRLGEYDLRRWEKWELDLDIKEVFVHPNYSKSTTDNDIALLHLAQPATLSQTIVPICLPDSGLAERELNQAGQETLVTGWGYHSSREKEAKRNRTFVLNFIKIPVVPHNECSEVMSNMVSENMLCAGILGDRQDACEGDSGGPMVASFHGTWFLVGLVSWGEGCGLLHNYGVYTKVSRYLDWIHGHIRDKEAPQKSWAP

[6] = Half life in dog liver microsomes; type: ADME, Canis lupus familiaris, microsome
Coagulation factor IX = Coagulation factor IX (Homo sapiens, UniProt P00740); experiment: Inhibition of human coagulation factor 9a using methylsulfonyl-D-cyclohexylglycyl-Gly-Arg-AMC as substrate after 10 to 120 mins at 37 degC by spectrophotometric method; procedure, shortened: as §1
Chain of Coagulation factor IX (P00740 47-191 limits assumed): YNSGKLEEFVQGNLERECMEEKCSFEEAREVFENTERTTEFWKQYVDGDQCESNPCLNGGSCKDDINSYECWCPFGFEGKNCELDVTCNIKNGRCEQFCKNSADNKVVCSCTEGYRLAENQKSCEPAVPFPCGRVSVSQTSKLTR
Chain of Coagulation factor IX (P00740 227-461 limits assumed): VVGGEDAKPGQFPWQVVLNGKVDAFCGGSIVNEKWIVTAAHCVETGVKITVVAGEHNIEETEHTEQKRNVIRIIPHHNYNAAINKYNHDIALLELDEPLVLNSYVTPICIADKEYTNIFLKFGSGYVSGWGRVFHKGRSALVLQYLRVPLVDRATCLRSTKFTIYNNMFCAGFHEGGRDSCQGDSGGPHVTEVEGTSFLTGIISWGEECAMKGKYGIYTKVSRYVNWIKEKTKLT

[7] = molecular target: Tissue-type plasminogen activator (Homo sapiens, UniProt P00750); experiment: Inhibition of human tissue plasminogen activator using methylsulfonyl-D-cyclohexylalanyl-GlyArg-pNA as substrate after 10 to 120 mins at 37 degC by spectrophotometric method; procedure, shortened: as §1
Chain of Tissue-type plasminogen activator (P00750 whole entry): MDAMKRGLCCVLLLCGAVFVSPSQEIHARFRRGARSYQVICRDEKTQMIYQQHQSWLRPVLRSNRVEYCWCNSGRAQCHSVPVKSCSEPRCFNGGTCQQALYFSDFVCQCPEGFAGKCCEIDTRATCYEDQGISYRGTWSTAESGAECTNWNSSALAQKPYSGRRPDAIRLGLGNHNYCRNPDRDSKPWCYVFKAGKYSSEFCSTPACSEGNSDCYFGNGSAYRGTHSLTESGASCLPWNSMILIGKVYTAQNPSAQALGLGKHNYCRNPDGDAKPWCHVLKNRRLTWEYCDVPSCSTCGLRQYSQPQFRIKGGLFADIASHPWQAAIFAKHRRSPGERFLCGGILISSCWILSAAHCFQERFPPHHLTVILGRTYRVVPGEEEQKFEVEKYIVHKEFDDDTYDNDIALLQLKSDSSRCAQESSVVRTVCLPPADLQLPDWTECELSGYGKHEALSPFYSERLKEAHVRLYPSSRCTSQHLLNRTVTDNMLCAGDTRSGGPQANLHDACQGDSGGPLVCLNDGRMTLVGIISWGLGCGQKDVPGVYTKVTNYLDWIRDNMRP

[8] = Protein binding in dog plasma; type: ADME, cell-free, Canis lupus familiaris; settings: read-out: PPB (converted)
[9] = Inhibition of human trypsin using N-benzoyl-Ile-Glu-(OH,OMe)-Gly-Arg-pNA as substrate after 10 to 120 mins at 37 degC by spectrophotometric method; procedure, shortened: as §1
Coagulation factor XII = molecular target: T1, Coagulation factor XII (Homo sapiens, UniProt P00748); experiment: Inhibition of human coagulation factor 12a using H-(D)-CHT-Gly-Arg-pNA as substrate after 10 to 120 mins at 25 degC by spectrophotometric method
T1 sequence (P00748 whole entry): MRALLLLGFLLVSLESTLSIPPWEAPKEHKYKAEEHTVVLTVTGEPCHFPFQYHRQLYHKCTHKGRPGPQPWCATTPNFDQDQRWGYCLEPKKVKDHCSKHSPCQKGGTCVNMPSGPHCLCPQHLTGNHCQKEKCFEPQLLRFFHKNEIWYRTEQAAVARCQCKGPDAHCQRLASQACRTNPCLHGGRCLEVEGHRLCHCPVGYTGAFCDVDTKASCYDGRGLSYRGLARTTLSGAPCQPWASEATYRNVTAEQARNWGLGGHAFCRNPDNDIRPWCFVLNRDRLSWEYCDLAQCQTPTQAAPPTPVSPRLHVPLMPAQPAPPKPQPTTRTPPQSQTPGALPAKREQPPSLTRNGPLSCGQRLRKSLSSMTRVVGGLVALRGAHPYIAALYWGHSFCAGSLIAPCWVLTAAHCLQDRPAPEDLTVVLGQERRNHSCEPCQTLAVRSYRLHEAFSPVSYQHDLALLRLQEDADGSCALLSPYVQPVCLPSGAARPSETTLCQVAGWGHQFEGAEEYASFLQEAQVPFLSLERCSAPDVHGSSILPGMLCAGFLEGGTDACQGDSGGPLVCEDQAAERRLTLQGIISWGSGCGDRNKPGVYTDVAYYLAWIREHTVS

Prothrombin = Prothrombin (Homo sapiens, UniProt P00734); experiment: Inhibition of human thrombin using pyroGlu-Pro-Arg-pNA as substrate after 10 to 120 mins at 37 degC by spectrophotometric method; procedure, shortened: as §1
Canis familiaris [10] = experiment: Oral bioavailability in Beagle dog at 0.32 mg/kg administered via gavage as cassette dose by LC-MS/MS method; type: ADME, organism-based, Canis lupus familiaris; settings: in vivo; procedure, shortened: as §2
Plasma = experiment: Anticoagulant activity in human plasma assessed as concentration required to produce 50% increase in activated partial thromboplastin time; type: functional
Procedure, shortened: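 Citrated (one-tenth volume 0.11 M) plasma from healthy volunteers, spun 2,000 g 10 min, kept on ice; 10 mM DMSO stock diluted in plasma, up to 7 concentrations; aPTT on automated coagulometer, duplicates as mean ratio to baseline; EC1.5x (50% prolongation) by linear interpolation, as total plasma concentration.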

Plasminogen = Plasminogen (Homo sapiens, UniProt P00747); experiment: Inhibition of human plasmin using H-(D)-Val-Leu-LyspNA as substrate after 10 to 120 mins at 37 degC by spectrophotometric method; procedure, shortened: as §1
Chain of Plasminogen (P00747 97-580 limits assumed): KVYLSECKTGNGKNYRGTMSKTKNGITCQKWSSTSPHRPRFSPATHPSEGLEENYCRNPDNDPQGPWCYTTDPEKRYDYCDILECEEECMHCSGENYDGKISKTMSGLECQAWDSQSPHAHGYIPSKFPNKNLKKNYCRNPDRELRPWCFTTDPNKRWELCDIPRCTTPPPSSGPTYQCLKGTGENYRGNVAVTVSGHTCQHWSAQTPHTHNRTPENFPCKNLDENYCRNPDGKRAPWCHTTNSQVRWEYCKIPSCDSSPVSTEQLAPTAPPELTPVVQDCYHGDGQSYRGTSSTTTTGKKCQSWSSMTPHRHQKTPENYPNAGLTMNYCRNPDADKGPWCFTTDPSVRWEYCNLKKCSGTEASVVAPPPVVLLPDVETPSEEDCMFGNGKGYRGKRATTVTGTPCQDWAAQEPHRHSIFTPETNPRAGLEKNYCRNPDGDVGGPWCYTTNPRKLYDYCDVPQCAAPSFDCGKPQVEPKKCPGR
Chain of Plasminogen (P00747 581-810 limits assumed): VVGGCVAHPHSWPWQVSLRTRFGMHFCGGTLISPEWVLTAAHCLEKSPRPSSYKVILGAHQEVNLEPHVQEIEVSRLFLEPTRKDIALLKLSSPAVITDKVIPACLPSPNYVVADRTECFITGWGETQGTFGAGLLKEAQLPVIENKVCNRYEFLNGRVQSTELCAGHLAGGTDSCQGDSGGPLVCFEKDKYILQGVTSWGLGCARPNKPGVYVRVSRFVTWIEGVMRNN

[11] = Half life in human liver microsomes; type: ADME, microsome
Canis familiaris [12] = experiment: AUC in Beagle dog at 0.32 mg/kg, po administered via gavage as cassette dose by LC-MS/MS method; type: ADME, organism-based, Canis lupus familiaris; settings: in vivo; procedure, shortened: as §2
Coagulation factor VII = molecular target: T2, Coagulation factor VII (Homo sapiens, UniProt P08709); experiment: Inhibition of human coagulation factor 7a using H-(D)-Ile-Pro-Arg-pNA as substrate after 10 to 120 mins at 25 degC by spectrophotometric method
T2 sequence (P08709 whole entry): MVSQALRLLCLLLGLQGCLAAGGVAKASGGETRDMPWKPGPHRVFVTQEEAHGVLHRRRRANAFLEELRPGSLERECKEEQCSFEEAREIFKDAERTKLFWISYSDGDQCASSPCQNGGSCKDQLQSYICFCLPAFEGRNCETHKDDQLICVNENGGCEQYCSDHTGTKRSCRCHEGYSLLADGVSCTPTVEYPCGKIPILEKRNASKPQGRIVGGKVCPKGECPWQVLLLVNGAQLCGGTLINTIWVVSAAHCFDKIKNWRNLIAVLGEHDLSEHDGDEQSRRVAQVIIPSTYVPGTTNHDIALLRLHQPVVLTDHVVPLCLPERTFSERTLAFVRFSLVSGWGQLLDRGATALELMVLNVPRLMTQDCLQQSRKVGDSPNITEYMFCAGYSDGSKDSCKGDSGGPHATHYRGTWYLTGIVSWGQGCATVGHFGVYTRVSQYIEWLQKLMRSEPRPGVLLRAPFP

[13] = Volume of distribution at steady state in Beagle dog at 0.19 mg/kg, iv administered as 10 mins infusion or 0.32 mg/kg, po via gavage administered as cassette dose by LC-MS/MS method; type: ADME, organism-based, Canis lupus familiaris; settings: in vivo, read-out: Vdss; procedure, shortened: as §2
[14] = Oral bioavailability in Beagle dog at 0.35 mg/kg administered via gavage as cassette dose by LC-MS/MS method; type: ADME, organism-based, Canis lupus familiaris; settings: in vivo; procedure, shortened: as §2
Coagulation factor XI = Coagulation factor XI (Homo sapiens, UniProt P03951); experiment: Inhibition of human coagulation factor 11a using pyroGlu-Pro-Arg-pNA as substrate after 10 to 120 mins at 37 degC by spectrophotometric method; procedure, shortened: as §1
Chain of Coagulation factor XI (P03951 19-387 limits assumed): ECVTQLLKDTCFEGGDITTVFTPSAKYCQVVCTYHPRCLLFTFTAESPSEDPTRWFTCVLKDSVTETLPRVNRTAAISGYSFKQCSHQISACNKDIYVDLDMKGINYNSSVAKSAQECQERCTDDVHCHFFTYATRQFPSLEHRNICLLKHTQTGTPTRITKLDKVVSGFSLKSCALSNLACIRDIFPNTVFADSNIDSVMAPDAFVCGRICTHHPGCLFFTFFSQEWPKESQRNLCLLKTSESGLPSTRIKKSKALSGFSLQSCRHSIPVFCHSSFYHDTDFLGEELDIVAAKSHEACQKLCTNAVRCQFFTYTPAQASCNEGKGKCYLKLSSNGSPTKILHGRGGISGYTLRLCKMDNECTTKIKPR
Chain of Coagulation factor XI (P03951 388-625 limits assumed): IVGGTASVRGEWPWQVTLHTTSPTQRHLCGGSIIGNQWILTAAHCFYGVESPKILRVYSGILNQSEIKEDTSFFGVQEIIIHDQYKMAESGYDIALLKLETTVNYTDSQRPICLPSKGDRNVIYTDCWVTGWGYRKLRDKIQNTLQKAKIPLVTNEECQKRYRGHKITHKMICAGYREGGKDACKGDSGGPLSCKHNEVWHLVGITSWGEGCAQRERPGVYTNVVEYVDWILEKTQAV

Canis familiaris [15] = experiment: Volume of distribution at steady state in Beagle dog at 0.2 mg/kg, iv administered as 10 mins infusion or 0.35 mg/kg, po via gavage administered as cassette dose by LC-MS/MS method; type: ADME, organism-based, Canis lupus familiaris; settings: in vivo; procedure, shortened: as §2
Canis familiaris [16] = experiment: Half life in Beagle dog at 0.2 mg/kg, iv administered as 10 mins infusion or 0.35 mg/kg, po via gavage administered as cassette dose by LC-MS/MS method; type: ADME, organism-based, Canis lupus familiaris; settings: in vivo; procedure, shortened: as §2

Chain of Plasma kallikrein (P03952 20-390 limits assumed): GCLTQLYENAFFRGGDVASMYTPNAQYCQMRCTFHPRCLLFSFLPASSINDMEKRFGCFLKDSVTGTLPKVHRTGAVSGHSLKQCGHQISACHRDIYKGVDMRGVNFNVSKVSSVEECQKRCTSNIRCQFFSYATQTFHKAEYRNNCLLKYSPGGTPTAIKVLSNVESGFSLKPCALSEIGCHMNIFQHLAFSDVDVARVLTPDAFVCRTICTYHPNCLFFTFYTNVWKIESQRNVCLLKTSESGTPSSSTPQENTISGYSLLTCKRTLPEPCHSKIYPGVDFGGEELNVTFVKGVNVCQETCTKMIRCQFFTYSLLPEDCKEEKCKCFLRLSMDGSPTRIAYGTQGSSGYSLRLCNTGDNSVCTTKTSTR
Chain of Plasma kallikrein (P03952 391-638 limits assumed): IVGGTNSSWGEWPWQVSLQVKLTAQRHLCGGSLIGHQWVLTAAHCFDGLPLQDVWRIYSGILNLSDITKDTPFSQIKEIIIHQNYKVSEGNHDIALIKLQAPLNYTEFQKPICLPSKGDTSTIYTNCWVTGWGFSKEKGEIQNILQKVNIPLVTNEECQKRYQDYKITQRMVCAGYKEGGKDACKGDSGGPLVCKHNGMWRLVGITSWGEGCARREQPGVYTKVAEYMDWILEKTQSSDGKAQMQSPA

Ki (Plasma kallikrein): 16 nM | Ki [1]: 1500 nM | Ki (Coagulation factor X): > 13300 nM | Ki [2]: 5050 nM | half-life [3]: 1.2 h | Papp A→B [4]: < 1.5 ×10⁻⁶ cm/s | Ki [5]: > 21500 nM | half-life [6]: > 2 h | Ki (Coagulation factor IX): > 27100 nM | Ki [7]: > 6150 nM | fraction unbound [8]: 0.085 | Ki [9]: 1520 nM | Ki (Coagulation factor XII): > 3050 nM | Ki (Prothrombin): > 11500 nM | F (Canis familiaris [10]): 1% | Ki (Plasminogen): > 14200 nM | half-life [11]: 0.683 h | AUC (Canis familiaris [12]): 2.5 nM·h | Ki (Coagulation factor VII): 1670 nM | Vd [13]: 1.8 L/kg
SMILES: COC(=O)Nc1ccc2c(c1)NC(=O)CC/C=C/C[C@H](NC(=O)/C=C/c1cc(Cl)ccc1-n1cnnn1)c1nc-2c[nH]1
EC1.5 (Plasma): 0.27 µM

bioavailability [14]: 0% | Ki (Coagulation factor XI): 3.2 nM | Papp A→B [4]: < 1.5 ×10⁻⁶ cm/s | half-life [6]: > 2 h | Vdss (Canis familiaris [15]): 3.9 L/kg | fraction unbound [8]: 0.066 | half-life [11]: 0.567 h | t1/2 (Canis familiaris [16]): 1.1 h
SMILES: COC(=O)Nc1ccc2c(c1)NC(=O)CCCCC[C@H](NC(=O)/C=C/c1cc(Cl)ccc1-n1cnnn1)c1nc-2c[nH]1
EC1.5 (Plasma): 1.2 µM

Source: ChEMBL document CHEMBL3992532, “Structure-Based Design of Macrocyclic Factor XIa Inhibitors: Discovery of the Macrocyclic Amide Linker” (J Med Chem, 2017)
